Calls of active or inactive are those of the source. The rule behind the calls is not given here.

Test [1] concerns CD4+ve Th. The test can be described thus: Inhibition of anti-CD3/CD28 antibodies stimulated-IFN-gamma production in BALB/c mouse CD4+ T cells at 100 to 400 nM measured after 48 hrs by ELISA. It counts as functional, cell-based. To be noted: dose 100-400 nM. The method in brief:
(§1)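 Supernatants of BALB/c splenic CD4+ T cells, purified by immunomagnetic negative selection (>98% purity). Cells stimulated with anti-CD3 (5 µg/ml) plus anti-CD28 (2 µg/ml) in RPMI 1640 with 10% FBS and penicillin/streptomycin at 37 °C, 5% CO₂. Compound is given from DMSO stock diluted in medium at increasing concentrations for 48 h. Mouse IFN-γ or IL-4 measured by ELISA kit.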
(In general: In an ELISA, binding on a coated surface is turned into a signal by an enzyme label.)

Test [2] deals with CD4+ve Th. Briefly: Inhibition of anti-CD3/CD28 antibodies stimulated-IL-4 production in BALB/c mouse CD4+ T cells at 100 to 400 nM measured after 48 hrs by ELISA. It counts as functional, cell-based. To be noted: dose 100-400 nM. The method in brief:
as §1

Test [3] in a line: Inhibition of anti-CD3/CD28 antibodies-stimulated BALB/c mouse CD4+ T cell activation assessed as frequency of CD4+/CD69+ T cells at 400 nM measured after 48 hrs by flow cytometric analysis (reference value: 14.9%). Also on record: scale not given: the % may be the effect or the level left. It counts as functional, CD4+ve Th. Summed up:
(§2)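 Purified BALB/c splenic CD4+ T cells (negative selection) stimulated with anti-CD3 plus anti-CD28 in RPMI 1640/10% FBS with compound for 24 or 48 h. Cells Fc-blocked with anti-CD16/CD32, then stained with FITC-CD3, PE-CD25, APC-CD4 and BV421-CD69. Analyzed by flow cytometry. Data as mean ± SD; one-way ANOVA with Dunnett's test.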
On the technique in general: Flow cytometry measures light scatter and fluorescence of single cells or particles in a stream.

In test [4] the target is T1, Tyrosine-protein kinase ZAP-70 (Homo sapiens, UniProt P43403).
T1 sequence (P43403 whole entry): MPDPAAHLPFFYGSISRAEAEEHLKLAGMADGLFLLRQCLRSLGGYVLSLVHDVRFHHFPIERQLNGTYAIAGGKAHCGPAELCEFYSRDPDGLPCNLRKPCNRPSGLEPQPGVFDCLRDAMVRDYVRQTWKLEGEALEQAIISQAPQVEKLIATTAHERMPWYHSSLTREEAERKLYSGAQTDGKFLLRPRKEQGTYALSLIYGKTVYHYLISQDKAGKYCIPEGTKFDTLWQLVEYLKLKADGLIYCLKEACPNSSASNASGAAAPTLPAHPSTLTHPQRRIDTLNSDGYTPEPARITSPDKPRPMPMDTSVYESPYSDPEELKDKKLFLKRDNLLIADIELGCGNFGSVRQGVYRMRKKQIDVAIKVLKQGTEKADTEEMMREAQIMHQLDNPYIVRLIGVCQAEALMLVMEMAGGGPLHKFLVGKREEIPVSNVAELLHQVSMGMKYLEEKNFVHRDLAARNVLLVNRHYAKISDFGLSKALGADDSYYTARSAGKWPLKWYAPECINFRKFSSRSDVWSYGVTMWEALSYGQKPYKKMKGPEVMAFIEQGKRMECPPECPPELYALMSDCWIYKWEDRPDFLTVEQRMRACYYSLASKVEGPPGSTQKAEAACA
Briefly: Inhibition of N-terminal GST-fused human recombinant full length ZAP70 (1 to 619 residues) expressed in baculovirus-infected Sf21 cells using FAM-22 peptide as substrate preincubated with enzyme for 10 mins followed by substrate addition for 30 mins in presence of ATP by caliper mobility shift assay.

Test [5] has as its target Tyrosine-protein kinase SYK (Homo sapiens, UniProt P43405). Briefly: Inhibition of N-terminal GST-fused human recombinant full length SYK (1 to 635 residues) expressed in baculovirus-infected Sf21 cells using FAM-22 peptide as substrate preincubated with enzyme for 10 mins followed by substrate addition for 30 mins in presence of ATP by caliper mobility shift assay.
Test [6] addresses Tyrosine-protein kinase ABL1 (Homo sapiens, UniProt P00519). The test can be described thus: Inhibition of ABL (unknown origin).
Test [7] addresses Tyrosine-protein kinase BTK (Homo sapiens, UniProt Q06187). Briefly: Inhibition of BTK (unknown origin).
Test [8] has as its target Tyrosine-protein kinase HCK (Homo sapiens, UniProt P08631). Briefly: Inhibition of HCK (unknown origin).
In test [9] the target is T2, Tyrosine-protein kinase ITK/TSK (Homo sapiens, UniProt Q08881).
T2 sequence (Q08881 whole entry): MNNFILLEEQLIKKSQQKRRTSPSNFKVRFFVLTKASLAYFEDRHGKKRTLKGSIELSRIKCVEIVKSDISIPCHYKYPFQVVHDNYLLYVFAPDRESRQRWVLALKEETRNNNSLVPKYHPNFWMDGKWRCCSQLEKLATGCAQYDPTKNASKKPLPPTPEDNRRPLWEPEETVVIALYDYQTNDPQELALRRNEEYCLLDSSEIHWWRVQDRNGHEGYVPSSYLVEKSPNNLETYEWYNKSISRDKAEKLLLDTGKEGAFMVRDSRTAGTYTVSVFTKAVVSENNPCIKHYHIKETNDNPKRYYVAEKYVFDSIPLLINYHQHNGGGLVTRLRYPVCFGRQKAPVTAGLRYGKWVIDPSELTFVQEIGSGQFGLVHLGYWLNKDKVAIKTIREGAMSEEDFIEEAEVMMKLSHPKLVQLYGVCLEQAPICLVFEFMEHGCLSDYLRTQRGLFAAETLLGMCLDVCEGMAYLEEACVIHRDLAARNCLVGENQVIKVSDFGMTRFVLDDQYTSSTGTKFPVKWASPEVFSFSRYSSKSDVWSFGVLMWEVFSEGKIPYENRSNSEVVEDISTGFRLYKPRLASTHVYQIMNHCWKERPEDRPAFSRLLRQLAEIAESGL
Briefly: Inhibition of ITK (unknown origin).

The target in test [10] is Tyrosine-protein kinase JAK1 (Homo sapiens, UniProt P23458). The test can be described thus: Inhibition of JAK1 (unknown origin).
Tyrosine-protein kinase JAK1, sequence (P23458 whole entry): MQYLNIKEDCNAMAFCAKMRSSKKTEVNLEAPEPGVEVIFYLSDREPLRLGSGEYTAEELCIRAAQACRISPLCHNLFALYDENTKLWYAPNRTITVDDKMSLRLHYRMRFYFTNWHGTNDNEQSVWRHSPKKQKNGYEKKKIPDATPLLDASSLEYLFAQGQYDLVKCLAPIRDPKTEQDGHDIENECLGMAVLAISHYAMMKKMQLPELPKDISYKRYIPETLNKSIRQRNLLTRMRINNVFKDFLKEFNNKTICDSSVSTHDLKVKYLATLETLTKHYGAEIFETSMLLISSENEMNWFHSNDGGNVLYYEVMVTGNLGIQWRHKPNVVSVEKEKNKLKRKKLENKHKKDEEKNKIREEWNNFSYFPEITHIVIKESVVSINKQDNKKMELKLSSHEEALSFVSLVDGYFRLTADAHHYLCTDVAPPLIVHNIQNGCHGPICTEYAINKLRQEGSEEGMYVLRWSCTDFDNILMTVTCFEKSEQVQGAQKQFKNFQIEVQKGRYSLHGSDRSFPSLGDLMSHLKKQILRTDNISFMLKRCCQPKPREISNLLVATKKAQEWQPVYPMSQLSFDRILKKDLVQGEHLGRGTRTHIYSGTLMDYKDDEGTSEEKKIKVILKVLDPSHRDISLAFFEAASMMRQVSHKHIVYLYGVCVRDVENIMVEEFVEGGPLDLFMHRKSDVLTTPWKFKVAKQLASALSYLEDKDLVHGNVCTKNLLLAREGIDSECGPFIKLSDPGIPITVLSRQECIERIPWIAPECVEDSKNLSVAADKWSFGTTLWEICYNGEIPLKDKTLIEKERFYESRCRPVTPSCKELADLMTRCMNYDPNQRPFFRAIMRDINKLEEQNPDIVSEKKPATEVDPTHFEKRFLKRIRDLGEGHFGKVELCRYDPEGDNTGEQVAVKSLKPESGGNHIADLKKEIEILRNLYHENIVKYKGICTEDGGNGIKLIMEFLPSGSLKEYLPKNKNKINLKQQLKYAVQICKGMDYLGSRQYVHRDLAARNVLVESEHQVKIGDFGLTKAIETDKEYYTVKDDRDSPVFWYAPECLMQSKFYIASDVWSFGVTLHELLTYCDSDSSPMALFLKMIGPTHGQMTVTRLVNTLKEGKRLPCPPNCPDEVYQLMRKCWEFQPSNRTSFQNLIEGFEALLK
In test [11] the target is Tyrosine-protein kinase JAK2 (Homo sapiens, UniProt O60674). Briefly: Inhibition of JAK2 (unknown origin).
Test [12] concerns the target Tyrosine-protein kinase Lck (Homo sapiens, UniProt P06239). Briefly: Inhibition of LCK (unknown origin).
For test [13], the target named is Proto-oncogene tyrosine-protein kinase Src (Homo sapiens, UniProt P12931). Briefly: Inhibition of SRC (unknown origin).
Proto-oncogene tyrosine-protein kinase Src, sequence (P12931 2-536 limits assumed): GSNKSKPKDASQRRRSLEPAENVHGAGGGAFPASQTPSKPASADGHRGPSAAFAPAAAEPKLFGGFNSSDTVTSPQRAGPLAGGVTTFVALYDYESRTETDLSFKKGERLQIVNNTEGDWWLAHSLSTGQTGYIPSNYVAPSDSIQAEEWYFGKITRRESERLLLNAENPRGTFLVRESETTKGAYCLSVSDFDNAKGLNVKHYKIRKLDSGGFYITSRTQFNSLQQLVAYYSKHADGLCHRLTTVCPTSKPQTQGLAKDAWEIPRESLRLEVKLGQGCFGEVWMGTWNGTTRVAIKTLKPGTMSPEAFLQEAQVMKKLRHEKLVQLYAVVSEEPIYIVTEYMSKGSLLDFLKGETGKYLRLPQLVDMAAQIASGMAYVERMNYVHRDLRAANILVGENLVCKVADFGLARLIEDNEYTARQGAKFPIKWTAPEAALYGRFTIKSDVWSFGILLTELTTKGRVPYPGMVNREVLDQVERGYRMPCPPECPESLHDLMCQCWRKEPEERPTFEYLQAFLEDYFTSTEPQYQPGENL
For test [14], the target named is Non-receptor tyrosine-protein kinase TYK2 (Homo sapiens, UniProt P29597). Briefly: Inhibition of TYK2 (unknown origin).
Non-receptor tyrosine-protein kinase TYK2, sequence (P29597 whole entry): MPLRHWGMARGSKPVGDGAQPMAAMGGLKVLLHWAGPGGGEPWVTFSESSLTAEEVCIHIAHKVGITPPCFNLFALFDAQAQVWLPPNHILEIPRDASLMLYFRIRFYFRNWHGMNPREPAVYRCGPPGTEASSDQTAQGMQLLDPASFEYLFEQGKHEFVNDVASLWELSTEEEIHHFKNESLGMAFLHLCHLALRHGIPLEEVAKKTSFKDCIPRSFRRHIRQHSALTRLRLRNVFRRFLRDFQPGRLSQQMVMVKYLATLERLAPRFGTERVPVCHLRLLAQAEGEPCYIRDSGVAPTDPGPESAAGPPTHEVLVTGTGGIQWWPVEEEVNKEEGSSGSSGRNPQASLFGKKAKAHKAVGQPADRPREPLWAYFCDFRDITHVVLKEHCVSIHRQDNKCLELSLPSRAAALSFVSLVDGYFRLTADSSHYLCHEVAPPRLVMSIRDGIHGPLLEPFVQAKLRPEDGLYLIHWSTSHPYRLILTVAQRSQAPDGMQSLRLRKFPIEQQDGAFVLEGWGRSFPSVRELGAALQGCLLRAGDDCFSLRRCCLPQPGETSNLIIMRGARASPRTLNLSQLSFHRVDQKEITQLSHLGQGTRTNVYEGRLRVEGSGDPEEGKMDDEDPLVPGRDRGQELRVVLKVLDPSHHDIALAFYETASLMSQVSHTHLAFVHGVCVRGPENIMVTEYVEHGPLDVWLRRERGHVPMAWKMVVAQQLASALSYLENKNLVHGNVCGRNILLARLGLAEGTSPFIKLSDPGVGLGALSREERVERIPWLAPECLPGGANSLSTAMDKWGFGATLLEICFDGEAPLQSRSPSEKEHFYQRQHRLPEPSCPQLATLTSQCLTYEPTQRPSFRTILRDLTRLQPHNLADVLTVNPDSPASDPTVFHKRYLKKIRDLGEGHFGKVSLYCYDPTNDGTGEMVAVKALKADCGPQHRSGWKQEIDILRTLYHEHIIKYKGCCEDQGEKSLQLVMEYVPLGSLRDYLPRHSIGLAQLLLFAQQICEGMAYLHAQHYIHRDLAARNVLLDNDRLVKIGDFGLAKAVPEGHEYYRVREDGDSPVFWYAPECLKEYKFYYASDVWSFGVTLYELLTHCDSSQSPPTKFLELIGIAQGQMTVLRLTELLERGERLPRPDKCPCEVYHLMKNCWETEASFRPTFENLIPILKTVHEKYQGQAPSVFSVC
Test [15] concerns CD4+ve Th. Briefly: Inhibition of anti-CD3/CD28 antibodies-stimulated BALB/c mouse CD4+ T cell proliferation measured after 48 hrs by [3H]thymidine incorporation based beta scintillation counting analysis. It counts as functional, tissue-based. To be noted: dose 100-400 nM. The method in brief:
(§3)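 Purified BALB/c splenic CD4+ T cells stimulated with anti-CD3 plus anti-CD28 in RPMI 1640/10% FBS with compound (DMSO stock diluted in medium). After 48 h, cultures pulsed with [³H]thymidine 0.5 µCi/well. Incorporated radioactivity counted by beta scintillation.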

The nature of test [16]: Inhibition of anti-CD3/CD28 antibodies-stimulated BALB/c mouse CD4+ T cell proliferation at 400 nM measured after 48 hrs by [3H]thymidine incorporation based beta scintillation counting analysis. It counts as functional. The conditions noted are these: CD4+ve Th. Summed up: as §3
In general terms: Dividing cells build labelled thymidine or BrdU into new DNA.

The test system of test [17] is CD4+ve Th. Briefly: Inhibition of anti-CD3/CD28 antibodies-stimulated BALB/c mouse CD4+ T cell division measured after 72 hrs by CFSE-labeled flow cytometry. It counts as functional, tissue-based. The conditions noted are these: dose 100-400 nM. The method in brief:
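Purified BALB/c CD4+ T cells labeled with CFSE at 37 °C for 5 min and washed in RPMI 1640/20% FBS. Cells cultured with anti-CD3 ([…]) plus anti-CD28 ([…]) in RPMI 1640/10% FBS with compound for 72 h. Division read as CFSE dilution by flow cytometry.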

Test [18] concerns the target T3, Tyrosine-protein kinase ZAP-70 (Homo sapiens) (UniProt P43403).
T3 sequence (whole entry): T1 sequence (P43403 whole entry)
The test can be described thus: Covalent binding affinity at C346 residue of N-terminal GST-fused human recombinant full length ZAP70 (1 to 619 residues) expressed in baculovirus-infected Sf21 cells at 55 nM preincubated for 5 mins followed by DTT challenge for 10 mins and measured after 18 hrs following trypsin digestion by mass spectrometry. The conditions noted are these: time 1095.0 min. The method in brief:
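Recombinant ZAP-70 at 75 nM final in assay buffer (0.01% Triton X-100, 50 mM HEPES, 5 mM MgCl₂, 1 mM MnCl₂). Compound added to 55 nM final and incubated 5 min at 28 °C. DTT then added to 2 mM final for 10 min at room temperature. Trypsin digestion at 37 °C for 18 h, stopped with TFA, C18 desalting. Modified sites mapped by nano-LC–MS/MS.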

The nature of test [19]: Inhibition of anti-CD3/CD28 antibodies-stimulated BALB/c mouse CD4+ T cell activation assessed as frequency of CD4+/CD69+ T cells at 200 nM measured after 48 hrs by flow cytometric analysis (reference value: 14.9%). It counts as functional, CD4+ve Th. Also noted: scale not given: the % may be the effect or the level left. The method in brief: as §2
Test [20] in a line: Inhibition of anti-CD3/CD28 antibodies-stimulated BALB/c mouse CD4+ T cell activation assessed as frequency of CD4+/CD69+ T cells at 100 nM measured after 48 hrs by flow cytometric analysis (reference value: 14.9%). Also noted: scale not given: the % may be the effect or the level left. It counts as functional, CD4+ve Th. Summed up:
as §2

Test [21] in a line: Inhibition of anti-CD3/CD28 antibodies-stimulated BALB/c mouse CD4+ T cell activation assessed as frequency of CD4+/CD69+ T cells at 100 nM measured after 24 hrs by flow cytometric analysis (reference value: 2.51%). It counts as functional, CD4+ve Th. Also noted: scale not given: the % may be the effect or the level left. Summed up: as §2
A short description of test [22]: Inhibition of anti-CD3/CD28 antibodies-stimulated BALB/c mouse CD4+ T cell activation assessed as frequency of CD4+/CD69+ T cells at 200 nM measured after 24 hrs by flow cytometric analysis (reference value: 2.51%). It counts as functional, CD4+ve Th. Also noted: scale not given: the % may be the effect or the level left. The method in brief: as §2
The nature of test [23]: Inhibition of anti-CD3/CD28 antibodies-stimulated BALB/c mouse CD4+ T cell activation assessed as frequency of CD4+/CD69+ T cells at 400 nM measured after 24 hrs by flow cytometric analysis (reference value: 2.51%). It counts as functional, CD4+ve Th. Also on record: scale not given: the % may be the effect or the level left. The method in brief:
as §2

For test [24], the system named is CD4+ve Th. Briefly: Inhibition of anti-CD3/CD28 antibodies-stimulated BALB/c mouse CD4+ T cell activation assessed as reduction in CD25 expression measured after 24 to 48 hrs by flow cytometric analysis. It counts as functional, tissue-based. To be noted: time 24-48 hrs. The method in brief:
as §2

Tyrosine-protein kinase BTK, sequence (Q06187 whole entry): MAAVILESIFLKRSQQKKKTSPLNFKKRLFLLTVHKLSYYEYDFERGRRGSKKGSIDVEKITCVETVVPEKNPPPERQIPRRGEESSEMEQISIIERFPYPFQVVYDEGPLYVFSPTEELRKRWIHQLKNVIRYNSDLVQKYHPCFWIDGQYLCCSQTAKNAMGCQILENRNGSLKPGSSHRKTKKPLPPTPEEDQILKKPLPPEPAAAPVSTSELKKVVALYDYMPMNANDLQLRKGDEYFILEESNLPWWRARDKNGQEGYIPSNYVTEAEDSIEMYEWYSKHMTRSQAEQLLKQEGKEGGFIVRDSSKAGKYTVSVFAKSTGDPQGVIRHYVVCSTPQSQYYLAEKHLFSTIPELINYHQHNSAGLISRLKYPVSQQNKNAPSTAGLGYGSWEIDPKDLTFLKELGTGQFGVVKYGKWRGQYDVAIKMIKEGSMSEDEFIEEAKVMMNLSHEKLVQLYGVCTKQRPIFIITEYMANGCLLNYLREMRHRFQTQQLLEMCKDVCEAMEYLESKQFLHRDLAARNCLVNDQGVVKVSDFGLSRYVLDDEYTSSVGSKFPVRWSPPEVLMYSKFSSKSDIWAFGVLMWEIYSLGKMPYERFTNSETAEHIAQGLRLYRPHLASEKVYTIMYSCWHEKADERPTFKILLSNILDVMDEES
Tyrosine-protein kinase Lck, sequence (P06239 whole entry): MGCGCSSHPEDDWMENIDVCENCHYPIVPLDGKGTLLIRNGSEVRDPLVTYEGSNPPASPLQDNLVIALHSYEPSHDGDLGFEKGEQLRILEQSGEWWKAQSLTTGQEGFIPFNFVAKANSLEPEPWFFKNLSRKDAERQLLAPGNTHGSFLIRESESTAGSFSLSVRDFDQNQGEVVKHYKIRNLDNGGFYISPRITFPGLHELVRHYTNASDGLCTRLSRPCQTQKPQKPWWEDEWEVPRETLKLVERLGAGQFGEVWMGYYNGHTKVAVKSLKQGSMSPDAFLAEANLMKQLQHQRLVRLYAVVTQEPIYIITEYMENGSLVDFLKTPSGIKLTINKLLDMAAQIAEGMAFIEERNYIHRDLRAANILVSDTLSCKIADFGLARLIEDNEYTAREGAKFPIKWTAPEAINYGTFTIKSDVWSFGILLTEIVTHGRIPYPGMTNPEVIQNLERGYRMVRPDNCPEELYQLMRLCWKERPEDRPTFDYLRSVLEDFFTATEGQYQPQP
Tyrosine-protein kinase HCK, sequence (P08631 whole entry): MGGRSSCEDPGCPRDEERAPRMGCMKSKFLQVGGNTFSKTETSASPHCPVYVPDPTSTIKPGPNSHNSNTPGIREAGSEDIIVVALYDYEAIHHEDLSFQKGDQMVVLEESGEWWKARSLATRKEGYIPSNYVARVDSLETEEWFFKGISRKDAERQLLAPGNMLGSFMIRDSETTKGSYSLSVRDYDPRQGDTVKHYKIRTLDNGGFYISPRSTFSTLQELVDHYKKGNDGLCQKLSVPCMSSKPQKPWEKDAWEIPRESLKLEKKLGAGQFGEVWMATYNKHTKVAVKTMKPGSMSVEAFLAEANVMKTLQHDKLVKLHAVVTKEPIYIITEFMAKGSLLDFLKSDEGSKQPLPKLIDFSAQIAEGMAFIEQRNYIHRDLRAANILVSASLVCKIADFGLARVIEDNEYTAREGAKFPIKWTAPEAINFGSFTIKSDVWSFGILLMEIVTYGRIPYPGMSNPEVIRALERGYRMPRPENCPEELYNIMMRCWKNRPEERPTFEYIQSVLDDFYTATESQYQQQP

Take `COc1cc(Nc2nc(NCc3cccc(NC(=O)CCl)c3)n3ccnc3c2C(N)=O)cc(OC)c1`: the inhibition result in test [1], in [2] and in test [24] was “Active” in each case. Besides, the Activity in test [3] is 3.64%; in [19], 4.47%; in [20] it was 9.83%; in [21], 1.55%; in test [22] it was 0.932%; in test [23], 0.925%. The half-inhibitory concentration (IC50) in [4] was 55 nM; in test [5] it was greater than 1000 nM; in [6], greater than 1000 nM; in [7], greater than 1000 nM; in test [8], greater than 1000 nM; in test [9], greater than 1000 nM. The IC50 in test [10], in test [11], in [12], in test [13] and in [14] was greater than 1000 nM throughout. Besides, the inhibition result in [15] and in [17] was “Dose-Dependent Effect” in each case. The same compound returned an inhibition at 0.4 µM in [16] of 100%. The outcome in test [18] was Active.

A word on the inhibition: it is the relative decrease from the control value, in per cent. One may read the IC50 as the concentration at which inhibition is half-maximal.
